Where “and” joins values, the source holds several entries; their conditions need not be identical. Identical values can stand only once. Like-named read-outs stand apart in the source and are kept apart here.
Key:
[1] = test system: CNG channels; settings: ref Fodor et al., 1997a,b; cited from earlier work
[2] = target: T1, BK channels (mSlo1) (Mus musculus, UniProt Q08460); assay type: cell-based
How it was run: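 Oocyte inside-out patches at ∼22–25°C. Pipette (mM): 140 K-methanesulfonate, 20 KOH, 10 HEPES, 2 MgCl2, pH 7.0. Cytosolic Ca2+ buffered with 5 mM HEDTA (10 µM) or unbuffered (300 µM). Test compound equilibrated for 4 min at set holding potential/Ca2+ before G-V from brief test steps. Concentration series (at least four) used steps to 160 mV at −70 to 70 mV. Hill and allosteric-scheme fits.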

[3] = target: T1, BK channels (mSlo1); assay: NPo measurements at negative potentials in macropatches; assay type: cell-based
[4] = target: BK channel voltage sensors (mSlo1) (Mus musculus, UniProt Q08460); assay: Gating current measurements in inside-out macropatches; assay type: cell-based; settings: with 500 nM paxilline, 0 Ca^2+
How it was run: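 Inside-out macropatches from oocytes, room temperature (∼22–25°C). Pipette solution (mM): 127 TEA-OH, 125 methanesulfonic acid, 2 MgCl2, 10 HEPES, pH 7.0. Internal solution (mM): 141 NMDG, 135 methanesulfonic acid, 10 HEPES, 5 EGTA, pH 7.0. Voltage commands filtered at 20 kHz. Gating currents filtered at 10 kHz and sampled at 100 kHz. P/5 subtraction of capacitive and leak currents from −80 mV holding.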

[5] = target: T1, BK channels (mSlo1); assay: Kinetics of onset of and recovery from paxilline inhibition of BK current; assay type: cell-based
How it was run: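 Oocyte inside-out patches with fast perfusion, room temperature. BK availability monitored by brief steps to 160 mV. Onset came from wash-in of 100 nM test compound at −80 mV, 300 µM Ca2+, fitted with single exponentials. Block rate was measured over 5–2,000 nM at −80 and −100 mV, with step interval cut to 0.2 s at highest concentrations. Recovery followed a switch in equilibration voltage or washout. Kd was derived from kinetic rates.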

[6] = target: Slo1-A313C channels (unmodified, MTSET-, MTSEA- or MTSES-modified) (Mus musculus, UniProt Q08460, A378C/C495S); assay: Paxilline block of Slo1-A313C currents before and after MTS modification; assay type: cell-based; settings: 100 nM paxilline; for fractional block: 0 mV
[7] = target: BK channels (Slo1) (Mus musculus, UniProt Q08460); assay: Paxilline inhibition of BK current in the presence of bbTBA or 2 M sucrose; assay type: cell-based
[8] = target: T2, Slo1-C430S-A313C channels (Mus musculus, UniProt Q08460, A378C/C495S); assay: MTSET modification of A313C in closed BK channels, without and with paxilline; assay type: cell-based; settings: 500 nM paxilline, −80 mV, 0 Ca^2+
How it was run: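 Slo1-C430S-A313C channels in oocyte inside-out patches. 1 mM MTSET applied for 120 s at −80 mV holding in 0 Ca2+. Currents recorded with 300 µM Ca2+ before and after modification, with steps up to 200 mV. Separate control G-V sets were collected for modification without and with test compound.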

[9] = cited from earlier work
[10] = test system: BK channel G311 mutant; settings: ref Zhou et al., 2010; cited from earlier work
[11] = test system: pH-regulated Slo3 K^+ channel; settings: cited from earlier work
[12] = test system: BK channels; assay: bbTBA block of BK channels; assay type: cell-based; settings: assuming a zδ of 0.148 e assigned to the forward rate
[13] = test system: BK channels; settings: at 100 mV; ref Wilkens and Aldrich, 2006; cited from earlier work
[14] = target: T2, Slo1-C430S-A313C channels; settings: 1 mM MTSET, ref Zhou et al., 2011, cited from earlier work
[15] = in 100 nM paxilline, 10 µM Ca^2+, holding potential 0 mV
[16] = with 50 nM paxilline, all solutions 10 mM DTT, n = 7 patches

Sequence of Slo1-A313C channels (unmodified, MTSET-, MTSEA- or MTSES-modified) (Q08460 whole entry A378C/C495S): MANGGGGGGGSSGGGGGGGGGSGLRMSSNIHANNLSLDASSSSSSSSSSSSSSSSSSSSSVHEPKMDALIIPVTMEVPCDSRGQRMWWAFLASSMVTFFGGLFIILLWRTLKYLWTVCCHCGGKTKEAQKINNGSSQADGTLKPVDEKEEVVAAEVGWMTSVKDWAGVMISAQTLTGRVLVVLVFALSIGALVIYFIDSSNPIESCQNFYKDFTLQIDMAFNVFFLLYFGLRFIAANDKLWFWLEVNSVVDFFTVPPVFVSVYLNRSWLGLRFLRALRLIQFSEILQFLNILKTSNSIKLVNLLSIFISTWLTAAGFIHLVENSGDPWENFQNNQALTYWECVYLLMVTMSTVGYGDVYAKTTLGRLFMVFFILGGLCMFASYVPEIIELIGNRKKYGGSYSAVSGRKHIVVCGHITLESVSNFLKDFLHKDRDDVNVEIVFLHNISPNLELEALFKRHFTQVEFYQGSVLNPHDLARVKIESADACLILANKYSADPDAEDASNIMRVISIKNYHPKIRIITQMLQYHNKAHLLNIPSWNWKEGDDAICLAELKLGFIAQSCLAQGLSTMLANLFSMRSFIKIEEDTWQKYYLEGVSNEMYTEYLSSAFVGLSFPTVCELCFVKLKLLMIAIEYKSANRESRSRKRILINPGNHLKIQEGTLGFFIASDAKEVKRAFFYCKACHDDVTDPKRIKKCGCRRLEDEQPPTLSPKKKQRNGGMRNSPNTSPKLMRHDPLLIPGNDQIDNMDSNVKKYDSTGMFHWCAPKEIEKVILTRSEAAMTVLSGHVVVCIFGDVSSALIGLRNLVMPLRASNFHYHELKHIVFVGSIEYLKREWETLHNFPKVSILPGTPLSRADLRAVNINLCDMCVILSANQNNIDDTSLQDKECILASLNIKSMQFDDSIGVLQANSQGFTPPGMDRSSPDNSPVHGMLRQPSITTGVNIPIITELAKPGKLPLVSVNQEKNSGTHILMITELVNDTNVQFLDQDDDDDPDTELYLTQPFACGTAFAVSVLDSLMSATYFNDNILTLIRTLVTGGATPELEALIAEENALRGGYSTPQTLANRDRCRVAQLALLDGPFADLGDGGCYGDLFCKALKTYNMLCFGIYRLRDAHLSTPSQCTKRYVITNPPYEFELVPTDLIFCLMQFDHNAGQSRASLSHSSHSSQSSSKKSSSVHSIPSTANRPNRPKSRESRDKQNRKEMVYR
T2 sequence (Q08460 whole entry A378C/C495S): as above
Sequence of BK channel voltage sensors (mSlo1) (Q08460 whole entry): as the sequence (Q08460 whole entry A378C/C495S) above, with C378A, S495C counted along it
Sequence of BK channels (Slo1) (Q08460 whole entry): as the sequence (Q08460 whole entry A378C/C495S) above, with C378A, S495C counted along it
T1 sequence (Q08460 whole entry): as the sequence (Q08460 whole entry A378C/C495S) above, with C378A, S495C counted along it

**Q.** With `CCCCNc1ccc(C(=O)OCCN(C)C)cc1` [tetracaine] as the compound, how does the “affinity for closed channels relative to open channels” value [1] read?
**A.** ~1,000 fold

**Q.** For `CC(C)(O)[C@H]1O[C@H]2CC[C@@]3(C)[C@@](O)(CC[C@H]4Cc5c([nH]c6ccccc56)[C@@]43C)C2=CC1=O` [paxilline], which inhibition of current ([2]; 10 nM paxilline, 0 mV, 10 µM Ca^2+ (Po <0.02), 4 min) is on record?
**A.** over half

**Q.** And the inhibition of current ([2]; 100 nM paxilline, 0 mV, 10 µM Ca^2+ (Po <0.02), 4 min)?
**A.** essentially complete inhibition

**Q.** And the inhibition of current ([2]; 100 nM paxilline, holding potential 80 mV, 300 µM Ca^2+, 1 min of application)?
**A.** almost no inhibition

**Q.** And the IC50 ([2]; IC50 (Hill fit), equilibration 0 mV, 300 µM Ca^2+ (Po ∼0.65))?
**A.** 58.4 ± 2.9 nM

**Q.** What about the IC50 ([2]; IC50 (Hill fit), equilibration 40 mV, 300 µM Ca^2+ (Po ∼0.83)) of the same compound?
**A.** 470 ± 94.9 nM

**Q.** What about the IC50 ([2]; IC50 (Hill fit), equilibration 70 mV, 300 µM Ca^2+ (Po ∼0.89)) of the same compound?
**A.** 5370 ± 1000 nM

**Q.** And the IC50 ([2]; IC50 (Hill fit), equilibration −70 mV, 300 µM Ca^2+ (Po ∼0.1))?
**A.** 11.7 ± 1.9 nM

**Q.** And the IC50 ([2]; IC50 for paxilline, as maximal Po was approached)?
**A.** ~10000 nM

**Q.** What about the IC50 ([2]; IC50 for paxilline, channels largely closed) of the same compound?
**A.** ~10 nM

**Q.** And the “reduction in the C-O equilibrium constant L(0)” value ([2]; binding of one paxilline molecule)?
**A.** > 500 fold

**Q.** And the “direct inhibition of the open state” value ([2]; concentrations up to 10 µM)?
**A.** not directly inhibited

**Q.** And the n ([2]; fit of Scheme 1 (Eq. 1) to four equilibration conditions)?
**A.** 1.09 ± 0.11

**Q.** And the “Vh of G-V curve” value [2, 15]?
**A.** 24.75 ± 0.13 mV

**Q.** And the “z of G-V curve” value [2, 15]?
**A.** 0.86 ± 0.01 e

**Q.** And the “affinity for closed conformation relative to open conformation” value ([2]; model-dependent analysis (Scheme 1))?
**A.** > 500 fold and ~500 fold

**Q.** What about the “difference between closed- and open-state affinity” value ([2]; model-independent analysis of IC50 vs state occupancy, and overall conclusion) of the same compound?
**A.** ~1,000 fold

**Q.** What about the “Vh of G-V curve” value [2, 16] of the same compound?
**A.** 21.21 ± 1.85 mV

**Q.** And the “z of G-V curve” value [2, 16]?
**A.** 0.79 ± 0.07 e

**Q.** And the “normalized NPo” value ([3]; 100 nM paxilline, −80 mV, 300 µM Ca^2+)?
**A.** < 0.05

**Q.** What about the IC50 ([3]; IC50 for reduction in normalized NPo, −80 mV, Hill fit with n = 1) of the same compound?
**A.** 5.5 ± 1.1 nM

**Q.** What about the inhibition at 0.1 µM ([3]; read-out: inhibition of BK current (NPo)) of the same compound?
**A.** > 95%

**Q.** What about the Hill coefficient n ([3]; −80 mV, 10 or 300 µM Ca^2+, Hill fit of normalized NPo) of the same compound?
**A.** 0.85 ± 0.25

**Q.** What about the “Vh of Qoff” value [4] of the same compound?
**A.** 130.2 ± 9.1 mV

**Q.** And the “Vh of Qon” value [4]?
**A.** 131.4 ± 2.1 mV

**Q.** What about the “z of Qoff” value [4] of the same compound?
**A.** 0.56 ± 0.035 e

**Q.** What about the “z of Qon” value [4] of the same compound?
**A.** 0.54 ± 0.025 e

**Q.** And the Kd [5]?
**A.** 12.9 nM

**Q.** And the “τon, time constant of onset of inhibition by wash-in” value ([5]; 100 nM paxilline, −80 mV, 300 µM Ca^2+, four patches, mean ± STD)?
**A.** 26.3 ± 6.6 s

**Q.** What about the “time constant of onset of inhibition after change in equilibration condition” value ([5]; constant 100 nM paxilline, 80 to −80 mV, 300 µM Ca^2+, four patches, mean ± STD) of the same compound?
**A.** 6.85 ± 1.79 s

**Q.** What about the “difference in recovery time constant between 20 and 100 nM paxilline” value ([5]; recovery at 0 mV in the constant presence of paxilline, seven patches) of the same compound?
**A.** 1.6 fold

**Q.** What about the “rate of inhibition of closed channels (slope of blocking rate vs [paxilline])” value ([5]; −80 and −100 mV, 300 µM Ca^2+, 5 to 2,000 nM paxilline) of the same compound?
**A.** 2e+06 M⁻¹ s⁻¹

**Q.** And the “mean time constant of recovery” value ([5]; −80 mV)?
**A.** 37.0 s

**Q.** What about the fractional block ([6]; MTSEA-modified Slo1-A313C, 10 µM Ca^2+ (Po ∼0.48)) of the same compound?
**A.** ~0.5

**Q.** And the “inhibition relative to unmodified Slo1-A313C” value ([6]; MTSES-modified Slo1-A313C (Po ∼0.12))?
**A.** only slightly weaker

**Q.** What about the fractional block ([6]; MTSET-modified Slo1-A313C, 10 µM Ca^2+ (Po ∼0.9)) of the same compound?
**A.** < 0.1

**Q.** What about the “block of Slo1-A313C current” value ([6]; unmodified A313C) of the same compound?
**A.** strong block

**Q.** What about the reduction of current ([7]; 100 nM paxilline alone for ∼40 s, 0 mV, 10 µM Ca^2+) of the same compound?
**A.** ~80%

**Q.** And the “reduction of the number of channels blocked by paxilline” value ([7]; 100 nM paxilline applied together with 100 µM bbTBA, 0 mV, 10 µM Ca^2+)?
**A.** ~50%

**Q.** What about the “inhibition of BK current” value ([7]; 100 nM paxilline with 2 M sucrose in the cytosolic solution, 300 µM Ca^2+) of the same compound?
**A.** only a weak inhibition

**Q.** What about the “effect on MTSET modification of A313C in closed channels” value ([8]; 1 mM MTSET for 120 s) of the same compound?
**A.** no difference in modification with or without paxilline

**Q.** What about the “inhibition of BK current during MTSET application” value [8] of the same compound?
**A.** completely inhibited

**Q.** And the logP [9]?
**A.** 3.62

**Q.** And the “effect of G311 mutation on paxilline inhibition” value [10]?
**A.** totally abolishes paxilline inhibition

**Q.** And the “sensitivity to paxilline inhibition” value [11]?
**A.** resistant

**Q.** Which results are given for `CCCC[N+](CCCC)(CCCC)Cc1ccc(C(=O)c2ccccc2)cc1` [bbTBA, N-(4-[benzoyl]benzyl)-N,N,N-tributylammonium]?
**A.** 0-voltage forward rate [12]: 6.7e+07 M⁻¹ s⁻¹; forward rate of block [13]: 1.2e+08 M⁻¹ s⁻¹

**Q.** With `C[N+](C)(C)CCSS(C)(=O)=O.[Br-]` [MTSET, [2-(trimethylammonium)ethyl] MTS bromide] as the compound, how does the “reduction in maximal conductance” value ([14]; closed BK channels) read?
**A.** > 50%

**Q.** What about the “time constant of modification of A313C of closed BK channels” value [14] of the same compound?
**A.** ~23 s

**Q.** For `OC[C@H]1O[C@@](CO)(O[C@H]2O[C@H](CO)[C@@H](O)[C@H](O)[C@H]2O)[C@@H](O)[C@@H]1O` [sucrose], which Vh of activation ([7]; with 2 M sucrose, 300 µM Ca^2+, tail currents at −120 mV) is on record?
**A.** −12.8 ± 3.3 mV

Reference: publication PMC4210426 (The Journal of General Physiology, 2014)
